# Test results: ChEMBL document CHEMBL4732105, “First orally bioavailable prodrug of proteolysis targeting chimera (PROTAC) degrades cyclin-dependent kinases 2/4/6 in vivo” (Eur J Med Chem, 2021)
# Activity calls are given as the source filed them. The rule behind the calls is not given here.
# How the values were obtained:
# [1] = tested on: A-375; assay: Induction of cell cycle arrest in human A-375 cells assessed as accumulation at G0/G1 phase upto […] incubated for 48 hrs by propidium iodide staining based flow cytometry; type: functional
# How it was run: (§1)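 Tumor cells incubated 48 h in complete medium with compound or DMSO at various concentrations, stained with propidium iodide, and DNA content read by flow cytometry. G0/G1, S and G2/M fractions reported; mean ± SD, n = 3, Student's t-test.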
# [2] = molecular target: T1, Protein cereblon/Cyclin-dependent kinase 4 (Mus musculus) (UniProt P30285+Q8C7D2); assay: Protac activity at CRBN/CDK4 in mouse B16F10 cells assessed as induction of CDK4 protein degradation at 500 nM by Western blot analysis; type: cell-based; conditions: B16-F10, time hrs <=12, TDE = time-dependent effect
# T1 sequence (P30285 whole entry, looked up): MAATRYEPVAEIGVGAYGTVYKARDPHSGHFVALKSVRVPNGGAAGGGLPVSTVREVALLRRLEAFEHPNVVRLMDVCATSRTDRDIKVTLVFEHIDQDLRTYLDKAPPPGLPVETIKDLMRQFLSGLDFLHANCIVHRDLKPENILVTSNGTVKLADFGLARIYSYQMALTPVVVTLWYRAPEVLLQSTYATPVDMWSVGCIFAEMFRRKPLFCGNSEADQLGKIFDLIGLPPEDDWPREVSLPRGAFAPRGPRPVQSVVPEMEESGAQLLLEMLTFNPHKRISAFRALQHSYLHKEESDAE
# T1 sequence (Q8C7D2 whole entry, looked up): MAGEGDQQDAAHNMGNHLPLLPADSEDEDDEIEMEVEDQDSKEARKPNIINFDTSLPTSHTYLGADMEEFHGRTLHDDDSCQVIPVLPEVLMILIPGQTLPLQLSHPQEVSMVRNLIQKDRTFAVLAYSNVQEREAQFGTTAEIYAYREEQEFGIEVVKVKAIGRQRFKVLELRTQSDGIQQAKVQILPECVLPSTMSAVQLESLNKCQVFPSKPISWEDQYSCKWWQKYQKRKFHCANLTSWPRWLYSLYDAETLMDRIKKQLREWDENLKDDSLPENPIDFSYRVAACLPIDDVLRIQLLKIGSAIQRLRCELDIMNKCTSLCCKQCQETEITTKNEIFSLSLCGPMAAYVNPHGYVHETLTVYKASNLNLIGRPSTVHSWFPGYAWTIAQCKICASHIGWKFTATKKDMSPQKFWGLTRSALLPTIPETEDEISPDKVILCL
# How it was run: (§2)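 B16F10 and A375 cells treated with DMSO or serial dilutions of compound for 12 h (concentration series), or for the indicated times (time course). CDK2, CDK4 and CDK6 protein levels determined by western blot.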
# [3] = molecular target: Protein cereblon/Cyclin-dependent kinase 4 (Homo sapiens) (UniProt P11802+Q96SW2); assay: Protac activity at CRBN/CDK4 in human A-375 cells assessed as induction of CDK4 protein degradation at 1000 nM by Western blot analysis; type: cell-based; conditions: time hrs <=12, TDE = time-dependent effect; how it was run: as §2
# Sequence of Protein cereblon/Cyclin-dependent kinase 4 (Homo sapiens) (P11802 2-303 limits assumed): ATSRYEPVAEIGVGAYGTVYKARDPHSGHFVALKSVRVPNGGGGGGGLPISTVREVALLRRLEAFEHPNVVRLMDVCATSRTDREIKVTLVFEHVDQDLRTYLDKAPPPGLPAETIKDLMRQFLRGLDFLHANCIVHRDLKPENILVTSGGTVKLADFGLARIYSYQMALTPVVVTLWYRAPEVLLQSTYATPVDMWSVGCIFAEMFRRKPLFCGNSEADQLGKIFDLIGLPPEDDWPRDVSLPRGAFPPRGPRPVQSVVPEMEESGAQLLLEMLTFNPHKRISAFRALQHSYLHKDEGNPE
# Sequence of Protein cereblon/Cyclin-dependent kinase 4 (Homo sapiens) (Q96SW2 whole entry partner): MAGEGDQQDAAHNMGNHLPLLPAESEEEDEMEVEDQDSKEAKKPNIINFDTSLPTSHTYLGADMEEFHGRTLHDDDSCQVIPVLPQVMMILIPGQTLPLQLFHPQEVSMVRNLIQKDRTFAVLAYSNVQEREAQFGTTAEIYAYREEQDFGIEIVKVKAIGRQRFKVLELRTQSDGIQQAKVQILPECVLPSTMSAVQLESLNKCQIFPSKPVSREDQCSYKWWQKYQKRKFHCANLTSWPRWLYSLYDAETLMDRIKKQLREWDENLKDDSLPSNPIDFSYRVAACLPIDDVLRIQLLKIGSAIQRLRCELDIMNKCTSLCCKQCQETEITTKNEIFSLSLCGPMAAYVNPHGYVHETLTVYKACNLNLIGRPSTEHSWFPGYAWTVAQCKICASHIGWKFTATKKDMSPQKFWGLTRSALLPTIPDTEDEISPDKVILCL
# [4] = molecular target: Protein cereblon/Cyclin-dependent kinase 6 (Homo sapiens) (UniProt Q00534+Q96SW2); assay: Protac activity at CRBN/CDK6 in human A-375 cells assessed as induction of CDK6 protein degradation at 1000 nM by Western blot analysis; type: cell-based; conditions: time hrs <=12, TDE = time-dependent effect; how it was run: as §2
# Sequence of Protein cereblon/Cyclin-dependent kinase 6 (Homo sapiens) (Q00534 whole entry, looked up): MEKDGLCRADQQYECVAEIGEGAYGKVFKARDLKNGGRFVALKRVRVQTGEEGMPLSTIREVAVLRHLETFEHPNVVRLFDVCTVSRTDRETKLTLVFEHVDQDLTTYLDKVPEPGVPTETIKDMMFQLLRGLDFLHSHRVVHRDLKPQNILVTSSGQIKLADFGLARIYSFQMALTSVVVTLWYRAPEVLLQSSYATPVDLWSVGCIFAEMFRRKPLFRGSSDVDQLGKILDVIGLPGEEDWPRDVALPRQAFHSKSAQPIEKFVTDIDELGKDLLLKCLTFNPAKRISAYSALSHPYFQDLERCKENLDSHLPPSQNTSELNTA
# Sequence of Protein cereblon/Cyclin-dependent kinase 6 (Homo sapiens) (Q96SW2 whole entry, looked up): as the sequence (Q96SW2 whole entry partner) above
# [5] = molecular target: T1, Protein cereblon/Cyclin-dependent kinase 4 (Mus musculus); assay: Protac activity at CRBN/CDK4 in mouse B16F10 cells assessed as induction of CDK4 protein degradation at 100 nM for 6 hrs in presence of proteasome inhibitor MG132 by Western blot analysis; type: cell-based; conditions: B16-F10
# How it was run: (§3)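 B16F10 cells pre-treated 2 h with DMSO, pomalidomide (10 μM), MG132 (20 μM) or a parent CDK ligand, then exposed to 100 nM degrader for 6 h. CDK2/4/6 protein levels read by western blot.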
# [6] = tested on: B16-F10; assay: Inhibition of colony formation in mouse B16F10 cells at 50 to 100 nM measured after 7 days by crystal violet staining based colony formation assay; type: functional, cell-based; conditions: dose 50-100 nM, time 7.0 day
# How it was run: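 Colony formation (long-term growth) assay in A375 and B16F10 cells under continuous compound exposure for 7 days, then clonogenic growth quantified. Mean ± SD, n = 3; Student's t-test.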
# [7] = tested on: B16-F10; assay: Induction of apoptosis in mouse B16F10 cells assessed as increase in cleaved PARP level incubated for 48 hrs by Western blot analysis; type: functional, cell-based; conditions: dose nM <=1000, time 48.0 hrs
# How it was run: (§4)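 A375 and B16F10 cells incubated with compound for 48 h. Cleaved caspase-3, cleaved PARP, total P53, Bcl-2 and Bax measured by western blot.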
# [8] = tested on: B16-F10; assay: Induction of apoptosis in mouse B16F10 cells assessed as increase in cleaved caspase 3 level incubated for 48 hrs by Western blot analysis; type: functional, cell-based; conditions: dose nM <=1000, time 48.0 hrs; how it was run: as §4
# [9] = tested on: A-375; assay: Induction of apoptosis in human A-375 cells assessed as increase in cleaved caspase 3 level incubated for 48 hrs by Western blot analysis; type: functional, cell-based; conditions: dose nM <=2000, time 48.0 hrs; how it was run: as §4
# [10] = tested on: A-375; assay: Induction of apoptosis in human A-375 cells assessed as increase in bax level upto 2000 nM incubated for 48 hrs by Western blot analysis; type: functional, cell-based; conditions: dose nM <=2000, time 48.0 hrs; how it was run: as §4
# [11] = tested on: A-375; assay: Induction of apoptosis in human A-375 cells assessed as decrease in Bcl-2 level upto 2000 nM incubated for 48 hrs by Western blot analysis; type: functional, cell-based; conditions: dose nM <=2000, time 48.0 hrs; how it was run: as §4
# [12] = Cmax in Sprague-Dawley rat at 200 mg/kg, po; type: ADME, organism-based; design: route oral, dose 200 mg/kg; conditions: in vivo
# How it was run: (§5)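 Single oral dose of 200 mg/Kg to SD rats (n = 3). Prodrug and released active degrader quantified in plasma over 0–12 h; Cmax, Tmax and AUC0-12 derived by non-compartmental model.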
# [13] = Cmax in Sprague-Dawley rat at 10 mg/kg, iv; type: ADME, organism-based; design: route intravenous, dose 10 mg/kg; conditions: in vivo
# [14] = AUC (0 to 12 hrs) in Sprague-Dawley rat at 200 mg/kg, po; type: ADME, organism-based; design: time < 12 hr, route oral, dose 200 mg/kg; conditions: in vivo; how it was run: as §5
# [15] = molecular target: T2, Protein cereblon/Cyclin-dependent kinase 2 (Mus musculus) (UniProt P97377+Q8C7D2); assay: Protac activity at CRBN/CDK2 in mouse B16F10 cells assessed as induction of CDK2 protein degradation at 100 nM for 6 hrsin presence of Pomalidomide by Western blot analysis; type: cell-based; conditions: B16-F10, time 6.0 hrs; how it was run: as §3
# T2 sequence (Q8C7D2 whole entry, looked up, other chains not shown): as the sequence (Q8C7D2 whole entry, looked up) above
# [16] = molecular target: T1, Protein cereblon/Cyclin-dependent kinase 4 (Mus musculus); assay: Protac activity at CRBN/CDK4 in mouse B16F10 cells assessed as induction of CDK4 protein degradation at 100 nM for 6 hrsin presence of Pomalidomide by Western blot analysis; type: cell-based; conditions: B16-F10, time 6.0 hrs; how it was run: as §3
# [17] = molecular target: T2, Protein cereblon/Cyclin-dependent kinase 2 (Mus musculus); assay: Protac activity at CRBN/CDK2 in mouse B16F10 cells assessed as induction of CDK2 protein degradation at 100 nM for 6 hrsin presence of methyl 6-(7-cyclopentyl-6-(dimethylcarbamoyl)-7H-pyrrolo[2,3-d]pyrimidin-2-ylamino)nicotinate by Western blot analysis; type: cell-based; conditions: B16-F10, time 6.0 hrs; how it was run: as §3
# [18] = molecular target: Protein cereblon/Cyclin-dependent kinase 6 (Mus musculus) (UniProt Q8C7D2+Q64261); assay: Protac activity at CRBN/CDK6 in mouse B16F10 cells assessed as induction of CDK6 protein degradation at 100 nM for 6 hrsin presence of methyl 6-(7-cyclopentyl-6-(dimethylcarbamoyl)-7H-pyrrolo[2,3-d]pyrimidin-2-ylamino)nicotinate by Western blot analysis; type: cell-based; conditions: B16-F10, time 6.0 hrs; how it was run: as §3
# Sequence of Protein cereblon/Cyclin-dependent kinase 6 (Mus musculus) (Q64261 whole entry, looked up): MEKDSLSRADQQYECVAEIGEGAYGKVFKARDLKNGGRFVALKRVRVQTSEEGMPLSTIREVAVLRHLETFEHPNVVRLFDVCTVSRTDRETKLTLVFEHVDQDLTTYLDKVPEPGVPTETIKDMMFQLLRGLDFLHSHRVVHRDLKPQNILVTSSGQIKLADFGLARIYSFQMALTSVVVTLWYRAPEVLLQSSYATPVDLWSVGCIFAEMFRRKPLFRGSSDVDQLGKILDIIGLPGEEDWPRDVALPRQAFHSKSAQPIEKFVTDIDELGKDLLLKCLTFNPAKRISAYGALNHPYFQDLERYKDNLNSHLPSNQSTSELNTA
# Sequence of Protein cereblon/Cyclin-dependent kinase 6 (Mus musculus) (Q8C7D2 whole entry, looked up): as the sequence (Q8C7D2 whole entry, looked up) above
# [19] = tested on: B16-F10; assay: Induction of apoptosis in mouse B16F10 cells assessed as early apoptotic cells at 125 nM incubated for 48 hrs by Annexin V-FITC/PI staining based flow cytometry (reference value: 3.52%); type: functional
# [20] = tested on: B16-F10; assay: Induction of apoptosis in mouse B16F10 cells assessed as early apoptotic cells at 250 nM incubated for 48 hrs by Annexin V-FITC/PI staining based flow cytometry (reference value: 3.52%); type: functional
# [21] = tested on: A-375; assay: Induction of apoptosis in human A-375 cells assessed as viable cells at 500 nM incubated for 48 hrs by Annexin V-FITC/PI staining based flow cytometry (reference value: 93.3%); type: functional; conditions: read-out: Activity
# [22] = tested on: A-375; assay: Induction of apoptosis in human A-375 cells assessed as late apoptotic cells at 250 nM incubated for 48 hrs by Annexin V-FITC/PI staining based flow cytometry (reference value: 3.28%); type: functional
# [23] = tested on: A-375; assay: Induction of apoptosis in human A-375 cells assessed as necrotic cells at 250 nM incubated for 48 hrs by Annexin V-FITC/PI staining based flow cytometry (reference value: 0.602%); type: functional
# [24] = tested on: B16-F10; assay: Induction of cell cycle arrest in mouse B16-F10 cells assessed as accumulation at G2 phase at 25 uM incubated for 48 hrs by propidium iodide staining based flow cytometry (reference value: 18.22%); type: functional
# [25] = tested on: B16-F10; assay: Induction of cell cycle arrest in mouse B16-F10 cells assessed as accumulation at G2 phase at 100 uM incubated for 48 hrs by propidium iodide staining based flow cytometry (reference value: 18.22%); type: functional
# [26] = tested on: A-375; assay: Induction of cell cycle arrest in human A-375 cells assessed as accumulation at G1 phase at 500 uM incubated for 48 hrs by propidium iodide staining based flow cytometry (reference value: 58.26%); type: functional; how it was run: as §1
# [27] = tested on: A-375; assay: Induction of cell cycle arrest in human A-375 cells assessed as accumulation at G1 phase at 1000 uM incubated for 48 hrs by propidium iodide staining based flow cytometry (reference value: 58.26%); type: functional; how it was run: as §1
smiles,measurement,setting,value
CN(C)C(=O)c1cc2cnc(Nc3ccc(C(=O)NCCCCCCNc4cccc5c4C(=O)N(C4CCC(=O)NC4=O)C5=O)cc3)nc2n1C1CCCC1 (configuration not stated),Activity,[1],Active
same,Activity,[2],Tde
same,Activity,[3],Tde
same,Activity,[4],Tde
same,Activity,[5],inactive
same,inhibition,[6],Active
same,Activity,[7],Dose-dependent effect
same,Activity,[8],Dose-dependent effect
same,Activity,[9],Dose-dependent effect
same,Activity,[10],Active
same,Activity,[11],Active
same,Cmax,[12],692 µg/mL
same,Cmax,[13],59.9 µg/mL
same,AUC,[14],823 µg·h/mL
same,Activity,[15],inactive
same,Activity,[16],inactive
same,Activity,[17],inactive
same,Activity,[18],inactive
same,Activity,[19],7.15%
same,Activity,[20],70.3%
same,viability at 0.5 µM,[21],85.2%
same,Activity,[22],3.78%
same,Activity,[23],0.144%
same,Activity,[24],19.56%
same,Activity,[25],30.56%
same,Activity,[26],73.45%
same,Activity,[27],74.09%
